Source: ChEMBL document CHEMBL1135435, “Synthesis and pharmacological evaluation of 5-(4-biphenyl)-3-methyl-4-phenyl-1,2,4-triazole derivatives as a novel class of selective antagonists for the human vasopressin V(1A) receptor” (J Med Chem, 2002)

Target: Vasopressin V2 receptor (Rattus norvegicus, UniProt Q00788)
Experiment: Binding affinity at Vasopressin V2 receptor, performed using [3H]AVP on rat kidney
Outline: (§1)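 [3H]AVP binding on plasma membranes prepared from rat liver (V1A) or rat kidney (V2). Ki from four to six independent experiments in duplicate, mean ± SEM; selectivity expressed as V2/V1A Ki ratio.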

Vasopressin V2 receptor (Rattus norvegicus, UniProt Q00788), sequence (Q00788 whole entry): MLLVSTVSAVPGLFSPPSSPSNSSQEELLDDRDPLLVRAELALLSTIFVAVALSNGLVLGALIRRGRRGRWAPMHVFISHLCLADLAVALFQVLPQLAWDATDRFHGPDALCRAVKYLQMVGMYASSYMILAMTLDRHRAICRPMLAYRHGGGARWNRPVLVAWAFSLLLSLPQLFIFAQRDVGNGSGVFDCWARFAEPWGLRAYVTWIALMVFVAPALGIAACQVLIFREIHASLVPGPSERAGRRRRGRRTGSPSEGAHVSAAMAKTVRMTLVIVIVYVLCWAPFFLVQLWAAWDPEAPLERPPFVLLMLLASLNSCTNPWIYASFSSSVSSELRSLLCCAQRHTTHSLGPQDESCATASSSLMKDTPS

Row | Structure (SMILES) | Ki [nM]
1 | Cc1cccc(OCCCCCCN2CCN(C)CC2)c1-n1c(C)nnc1-c1ccc(-c2ccccc2)cc1 | 11700
2 | COc1ccc(S(=O)(=O)N2c3ccc(Cl)cc3[C@](O)(c3ccccc3Cl)[C@@H]2C(=O)N2CCC[C@H]2C(N)=O)cc1OC [RELCOVAPTAN] | 285
3 | CC(=O)NCCCOc1ccc(C(=O)N2CCC(N3C(=O)CCc4ccccc43)CC2)cc1 | > 10000
4 | CN(C)C1CCN(C(=O)/C=C2/c3ccccc3N(C(=O)c3ccc(NC(=O)c4ccccc4-c4ccccc4)cc3)CCC2(F)F)CC1 | 0.77
5 | Cc1nnc(-c2ccc(-c3ccccc3)cc2)n1-c1ccccc1OCCCCCCN1CCC(N2CCCCC2)CC1 | 1010
6 | Cc1nnc(-c2ccc(-c3ccccc3)cc2)n1-c1ccccc1OCc1ccc(C(=O)N2CCN(C)CC2)cc1 | 364
7 | Cc1cccc(OCc2ccc(C(=O)N3CCC(N4CCCCC4)CC3)cc2)c1-n1c(C)nnc1-c1ccc(-c2ccccc2)cc1 | 1840
8 | Cc1nnc(-c2ccc(-c3ccccc3)cc2)n1-c1ccccc1OCCCCCCN1CCN(C)CC1 | 1240

Target: Vasopressin V2 receptor (Homo sapiens, UniProt P30518)
Sequence (P30518 whole entry): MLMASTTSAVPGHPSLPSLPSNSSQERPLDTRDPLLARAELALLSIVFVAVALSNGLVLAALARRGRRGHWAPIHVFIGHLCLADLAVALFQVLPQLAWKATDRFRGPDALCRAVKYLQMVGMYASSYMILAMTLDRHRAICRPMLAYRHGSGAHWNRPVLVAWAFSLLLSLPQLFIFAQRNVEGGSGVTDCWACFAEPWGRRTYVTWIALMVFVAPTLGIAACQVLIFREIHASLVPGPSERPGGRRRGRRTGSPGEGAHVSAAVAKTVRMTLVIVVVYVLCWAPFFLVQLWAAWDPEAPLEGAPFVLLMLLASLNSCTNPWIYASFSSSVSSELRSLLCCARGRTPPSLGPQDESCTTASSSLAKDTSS
Experiment: Binding affinity at cloned human Vasopressin V2 receptor stably expressed in CHO cells, using [3H]AVP as radioligand
Format: cell-based
Outline: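 Membranes from CHO cells stably expressing cloned human receptor; [3H]AVP (0.5-1.0 nM) with graded test concentrations in 50 mM Tris-HCl pH 7.4, 10 mM MgCl2, 0.1% BSA, 60 min at 25 °C. Stopped with ice-cold Tris buffer, rapid GF/B filtration, scintillation counting. Nonspecific binding with 1 μM unlabeled AVP. Ki = IC50/(1+[L]/Kd); Kd from Scatchard: 0.39 nM (V1A), 1.21 nM (V2).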

Row | Structure (SMILES) | Ki [µM]
9 | Cc1nnc(-c2ccc(-c3ccccc3)cc2)n1-c1ccccc1OCCCCCCN1CCCCC1 | 6.93
10 | Cc1cccc(OCCCCCCN2CCN(C)CC2)c1-n1c(C)nnc1-c1ccc(-c2ccccc2)cc1 | 14.4
11 | Cc1nnc(-c2ccc(-c3ccccc3)cc2)n1-c1ccccc1OCCCCN1CCN(C)CC1 | 10.2
12 | COc1ccc(S(=O)(=O)N2c3ccc(Cl)cc3[C@](O)(c3ccccc3Cl)[C@@H]2C(=O)N2CCC[C@H]2C(N)=O)cc1OC [RELCOVAPTAN] | 0.178
13 | CC(=O)NCCCOc1ccc(C(=O)N2CCC(N3C(=O)CCc4ccccc43)CC2)cc1 | > 10
14 | CN(C)C1CCN(C(=O)/C=C2/c3ccccc3N(C(=O)c3ccc(NC(=O)c4ccccc4-c4ccccc4)cc3)CCC2(F)F)CC1 | 0.00119
15 | Cc1nnc(-c2ccc(-c3ccccc3)cc2)n1-c1ccccc1OCCCCC1CCNCC1 | 4.43
16 | Cc1nnc(-c2ccc(-c3ccccc3)cc2)n1-c1ccccc1OCCCCCC(=O)N1CCN(C)CC1 | 6.65
17 | Cc1nnc(-c2ccc(-c3ccccc3)cc2)n1-c1ccccc1OCCCCCCN1CCC(N2CCCCC2)CC1 | 0.979
18 | COc1ccccc1-n1c(C)nnc1-c1ccc(-c2ccccc2)cc1 | 2.46
19 | Cc1nnc(-c2ccc(-c3ccccc3)cc2)n1-c1ccccc1OCc1ccc(C(=O)N2CCN(C)CC2)cc1 | 0.585
20 | Cc1nnc(-c2ccc(-c3ccccc3)cc2)n1-c1ccccc1OCCCCCCCN1CCN(C)CC1 | 2.47
21 | Cc1nnc(-c2ccc(-c3ccccc3)cc2)n1-c1ccccc1OCCCN1CCN(C)CC1 | 10.2
22 | Cc1cccc(OCc2ccc(C(=O)N3CCN(C)CC3)cc2)c1-n1c(C)nnc1-c1ccc(-c2ccccc2)cc1 | 8.52
23 | Cc1cccc(OCc2ccc(C(=O)N3CCC(N4CCCCC4)CC3)cc2)c1-n1c(C)nnc1-c1ccc(-c2ccccc2)cc1 | 1.92
24 | Cc1nnc(-c2ccc(-c3ccccc3)cc2)n1-c1ccccc1OCCCCCN1CCN(C)CC1 | 4.85
25 | Cc1nnc(-c2ccc(-c3ccccc3)cc2)n1-c1ccccc1OCCCC1CCNCC1 | 7.37
26 | Cc1nnc(-c2ccc(-c3ccccc3)cc2)n1-c1ccccc1OCCCCCCN1CCN(C)CC1 | 1.78
27 | Cc1nnc(-c2ccc(-c3ccccc3)cc2)n1-c1ccccc1OCCCCCCn1ccnc1 | 11.1
28 | Cc1nnc(-c2ccc(-c3ccccc3)cc2)n1-c1ccccc1OCCC1CCNCC1 | 8.17
29 | Cc1nnc(-c2ccc(-c3ccccc3)cc2)n1-c1ccccc1OCCCCCCCCN1CCN(C)CC1 | 8.89
30 | Cc1nnc(-c2ccc(-c3ccccc3)cc2)n1-c1ccccc1OCCCCCCCCCCN1CCN(C)CC1 | 14.3

Target: Vasopressin V2 receptor (Rattus norvegicus) (UniProt Q00788)
Sequence (Q00788 whole entry): as the sequence (Q00788 whole entry) above
Experiment: Selectivity ratio (Ki) of affinity at rat Vasopressin V2 receptor to that of rat Vasopressin V1a receptor
Outline: as §1

Row | Structure (SMILES) | Ratio
31 | Cc1cccc(OCCCCCCN2CCN(C)CC2)c1-n1c(C)nnc1-c1ccc(-c2ccccc2)cc1 | 110
32 | CC(=O)NCCCOc1ccc(C(=O)N2CCC(N3C(=O)CCc4ccccc43)CC2)cc1 | > 430
33 | CN(C)C1CCN(C(=O)/C=C2/c3ccccc3N(C(=O)c3ccc(NC(=O)c4ccccc4-c4ccccc4)cc3)CCC2(F)F)CC1 | 4.8
34 | Cc1nnc(-c2ccc(-c3ccccc3)cc2)n1-c1ccccc1OCCCCCCN1CCC(N2CCCCC2)CC1 | 100
35 | Cc1nnc(-c2ccc(-c3ccccc3)cc2)n1-c1ccccc1OCc1ccc(C(=O)N2CCN(C)CC2)cc1 | 5.8
36 | Cc1cccc(OCc2ccc(C(=O)N3CCC(N4CCCCC4)CC3)cc2)c1-n1c(C)nnc1-c1ccc(-c2ccccc2)cc1 | 57
37 | Cc1nnc(-c2ccc(-c3ccccc3)cc2)n1-c1ccccc1OCCCCCCN1CCN(C)CC1 | 72

Target: Vasopressin V1a receptor (Homo sapiens, UniProt P37288)
Sequence (P37288 whole entry): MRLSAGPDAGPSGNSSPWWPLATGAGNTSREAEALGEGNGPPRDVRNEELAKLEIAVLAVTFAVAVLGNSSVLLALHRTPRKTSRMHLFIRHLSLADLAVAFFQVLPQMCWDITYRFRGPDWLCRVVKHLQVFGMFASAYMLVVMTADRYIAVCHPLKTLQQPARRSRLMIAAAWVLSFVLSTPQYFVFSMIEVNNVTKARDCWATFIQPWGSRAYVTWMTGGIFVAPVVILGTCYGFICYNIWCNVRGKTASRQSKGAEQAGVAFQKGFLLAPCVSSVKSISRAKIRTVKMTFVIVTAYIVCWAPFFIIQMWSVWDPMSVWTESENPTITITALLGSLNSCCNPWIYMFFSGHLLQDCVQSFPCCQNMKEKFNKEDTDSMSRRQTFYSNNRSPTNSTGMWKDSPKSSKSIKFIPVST
Experiment: Binding affinity at cloned human Vasopressin V1a receptor stably expressed in CHO cells, using [3H]AVP as radioligand
Format: cell-based
Outline: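 Membranes from CHO cells stably expressing cloned human receptor; [3H]AVP (0.5-1.0 nM) with graded test concentrations in 50 mM Tris-HCl pH 7.4, 10 mM MgCl2, 0.1% BSA, 60 min at 25 °C. Stopped with ice-cold Tris buffer, rapid GF/B filtration, scintillation counting. Nonspecific binding with 1 μM unlabeled AVP.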

Row | Structure (SMILES) | Ki [nM]
38 | Cc1nnc(-c2ccc(-c3ccccc3)cc2)n1-c1ccccc1OCCCCCCN1CCCCC1 | 13.9
39 | Cc1cccc(OCCCCCCN2CCN(C)CC2)c1-n1c(C)nnc1-c1ccc(-c2ccccc2)cc1 | 1.46
40 | Cc1nnc(-c2ccc(-c3ccccc3)cc2)n1-c1ccccc1OCCCCN1CCN(C)CC1 | 29.1
41 | CC(=O)NCCCOc1ccc(C(=O)N2CCC(N3C(=O)CCc4ccccc43)CC2)cc1 | > 10000
42 | CN(C)C1CCN(C(=O)/C=C2/c3ccccc3N(C(=O)c3ccc(NC(=O)c4ccccc4-c4ccccc4)cc3)CCC2(F)F)CC1 | 0.62
43 | Cc1nnc(-c2ccc(-c3ccccc3)cc2)n1-c1ccccc1OCCCCC1CCNCC1 | 2.12
44 | Cc1nnc(-c2ccc(-c3ccccc3)cc2)n1-c1ccc(OCCCCCCN2CCN(C)CC2)cc1 | > 10000
45 | Cc1nnc(-c2ccc(-c3ccccc3)cc2)n1-c1ccccc1OCCCCCC(=O)N1CCN(C)CC1 | 9.16
46 | Cc1nnc(-c2ccc(-c3ccccc3)cc2)n1-c1ccccc1OCCCCCCN1CCC(N2CCCCC2)CC1 | 1.05
47 | COc1ccccc1-n1c(C)nnc1-c1ccc(-c2ccccc2)cc1 | 120
48 | Cc1nnc(-c2ccc(-c3ccccc3)cc2)n1-c1ccccc1OCc1ccc(C(=O)N2CCN(C)CC2)cc1 | 3.03
49 | Cc1nnc(-c2ccc(-c3ccccc3)cc2)n1-c1ccccc1OCCCCCCCN1CCN(C)CC1 | 4.5
50 | Cc1nnc(-c2ccc(-c3ccccc3)cc2)n1-c1ccccc1OCCCN1CCN(C)CC1 | 38.3
51 | Cc1cccc(OCc2ccc(C(=O)N3CCN(C)CC3)cc2)c1-n1c(C)nnc1-c1ccc(-c2ccccc2)cc1 | 8.09
52 | Cc1cccc(OCc2ccc(C(=O)N3CCC(N4CCCCC4)CC3)cc2)c1-n1c(C)nnc1-c1ccc(-c2ccccc2)cc1 | 1.01
53 | Cc1nnc(-c2ccc(-c3ccccc3)cc2)n1-c1ccccc1OCCCCCN1CCN(C)CC1 | 4.09
54 | Cc1nnc(-c2ccc(-c3ccccc3)cc2)n1-c1ccccc1OCCCC1CCNCC1 | 7.84
55 | Cc1nnc(-c2ccc(-c3ccccc3)cc2)n1-c1ccccc1OCCCCCCN1CCN(C)CC1 | 1.04
56 | Cc1nnc(-c2ccc(-c3ccccc3)cc2)n1-c1ccccc1OCCCCCCn1ccnc1 | 9.06
57 | Cc1nnc(-c2ccc(-c3ccccc3)cc2)n1-c1ccccc1OCCC1CCNCC1 | 55.5
58 | Cc1nnc(-c2ccc(-c3ccccc3)cc2)n1-c1ccccc1OCCCCCCCCN1CCN(C)CC1 | 13.2
59 | Cc1nnc(-c2ccc(-c3ccccc3)cc2)n1-c1ccccc1OCCCCCCCCCCN1CCN(C)CC1 | 39.4
60 | Cc1nnc(-c2ccc(-c3ccccc3)cc2)n1-c1cccc(OCCCCCCN2CCN(C)CC2)c1 | 214

System: not listed separately
Experiment: Selectivity ratio of affinity at human Vasopressin V2 receptor to that of human Vasopressin V1a receptor.
Outline: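 Ratio of hV2 Ki to hV1A Ki, each from [3H]AVP displacement on membranes of CHO cells stably expressing the cloned human receptor (60 min, 25 °C, filtration read-out; Ki via Cheng–Prusoff using Scatchard Kd).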

Row | Structure (SMILES) | Ratio
61 | Cc1nnc(-c2ccc(-c3ccccc3)cc2)n1-c1ccccc1OCCCCCCN1CCCCC1 | 500
62 | Cc1cccc(OCCCCCCN2CCN(C)CC2)c1-n1c(C)nnc1-c1ccc(-c2ccccc2)cc1 | 9900
63 | Cc1nnc(-c2ccc(-c3ccccc3)cc2)n1-c1ccccc1OCCCCN1CCN(C)CC1 | 360
64 | CN(C)C1CCN(C(=O)/C=C2/c3ccccc3N(C(=O)c3ccc(NC(=O)c4ccccc4-c4ccccc4)cc3)CCC2(F)F)CC1 | 1.9
65 | Cc1nnc(-c2ccc(-c3ccccc3)cc2)n1-c1ccccc1OCCCCC1CCNCC1 | 2100
66 | Cc1nnc(-c2ccc(-c3ccccc3)cc2)n1-c1ccccc1OCCCCCC(=O)N1CCN(C)CC1 | 730
67 | Cc1nnc(-c2ccc(-c3ccccc3)cc2)n1-c1ccccc1OCCCCCCN1CCC(N2CCCCC2)CC1 | 930
68 | COc1ccccc1-n1c(C)nnc1-c1ccc(-c2ccccc2)cc1 | 21
69 | Cc1nnc(-c2ccc(-c3ccccc3)cc2)n1-c1ccccc1OCc1ccc(C(=O)N2CCN(C)CC2)cc1 | 190
70 | Cc1nnc(-c2ccc(-c3ccccc3)cc2)n1-c1ccccc1OCCCCCCCN1CCN(C)CC1 | 550
71 | Cc1nnc(-c2ccc(-c3ccccc3)cc2)n1-c1ccccc1OCCCN1CCN(C)CC1 | 270
72 | Cc1cccc(OCc2ccc(C(=O)N3CCN(C)CC3)cc2)c1-n1c(C)nnc1-c1ccc(-c2ccccc2)cc1 | 1100
73 | Cc1cccc(OCc2ccc(C(=O)N3CCC(N4CCCCC4)CC3)cc2)c1-n1c(C)nnc1-c1ccc(-c2ccccc2)cc1 | 1900
74 | Cc1nnc(-c2ccc(-c3ccccc3)cc2)n1-c1ccccc1OCCCCCN1CCN(C)CC1 | 1200
75 | Cc1nnc(-c2ccc(-c3ccccc3)cc2)n1-c1ccccc1OCCCC1CCNCC1 | 940
76 | Cc1nnc(-c2ccc(-c3ccccc3)cc2)n1-c1ccccc1OCCCCCCN1CCN(C)CC1 | 1700
77 | Cc1nnc(-c2ccc(-c3ccccc3)cc2)n1-c1ccccc1OCCCCCCn1ccnc1 | 1200
78 | Cc1nnc(-c2ccc(-c3ccccc3)cc2)n1-c1ccccc1OCCC1CCNCC1 | 150
79 | Cc1nnc(-c2ccc(-c3ccccc3)cc2)n1-c1ccccc1OCCCCCCCCN1CCN(C)CC1 | 670
80 | Cc1nnc(-c2ccc(-c3ccccc3)cc2)n1-c1ccccc1OCCCCCCCCCCN1CCN(C)CC1 | 360

Target: Vasopressin V1a receptor (Rattus norvegicus, UniProt P30560)
Sequence (P30560 whole entry): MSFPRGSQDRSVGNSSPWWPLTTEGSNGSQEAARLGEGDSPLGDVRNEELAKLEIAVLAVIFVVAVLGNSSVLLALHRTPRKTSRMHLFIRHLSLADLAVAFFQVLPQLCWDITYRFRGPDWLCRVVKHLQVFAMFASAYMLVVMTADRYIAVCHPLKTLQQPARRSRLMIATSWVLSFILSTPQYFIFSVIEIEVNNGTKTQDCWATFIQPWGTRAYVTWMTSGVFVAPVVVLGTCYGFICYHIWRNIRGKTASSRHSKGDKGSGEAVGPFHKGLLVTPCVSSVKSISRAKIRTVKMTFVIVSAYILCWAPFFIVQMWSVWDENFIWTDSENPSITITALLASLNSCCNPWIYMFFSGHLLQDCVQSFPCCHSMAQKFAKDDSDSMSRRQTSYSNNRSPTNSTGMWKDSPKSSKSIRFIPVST
Experiment: Binding affinity at Vasopressin V1a receptor, performed using [3H]AVP on rat liver
Outline: as §1

Row | Structure (SMILES) | Ki [nM]
81 | Cc1cccc(OCCCCCCN2CCN(C)CC2)c1-n1c(C)nnc1-c1ccc(-c2ccccc2)cc1 | 102
82 | CN(C)C1CCN(C(=O)/C=C2/c3ccccc3N(C(=O)c3ccc(NC(=O)c4ccccc4-c4ccccc4)cc3)CCC2(F)F)CC1 | 0.16
83 | Cc1nnc(-c2ccc(-c3ccccc3)cc2)n1-c1ccccc1OCCCCCCN1CCC(N2CCCCC2)CC1 | 9.69
84 | Cc1nnc(-c2ccc(-c3ccccc3)cc2)n1-c1ccccc1OCc1ccc(C(=O)N2CCN(C)CC2)cc1 | 62.7
85 | Cc1cccc(OCc2ccc(C(=O)N3CCC(N4CCCCC4)CC3)cc2)c1-n1c(C)nnc1-c1ccc(-c2ccccc2)cc1 | 32.4
86 | Cc1nnc(-c2ccc(-c3ccccc3)cc2)n1-c1ccccc1OCCCCCCN1CCN(C)CC1 | 17.3
